Experiment [1] is described as follows: Induction of adiponectin biosynthesis in human BMMSC cells assessed as adiponectin level at 10 uM measured after 7 days by ELISA (IDX Control = 100 +/- 57 pg/ml). As to conditions: time 7 day. In kind it is functional, Mesenchymal stem cells.
Experiment [2] in a line: Induction of leptin biosynthesis in human BMMSC cells assessed as leptin level at 10 uM measured after 7 days by ELISA (RVB = 18 + /- 18 pg/ml). Format: functional, Mesenchymal stem cells. As to conditions: time 7 day.
Experiment [3] is described as follows: Induction of adiponectin biosynthesis in human BMMSC cells assessed as adiponectin level at 5 uM measured after 7 days by ELISA (IDX Control = 100 +/- 57 pg/ml). Format: functional, Mesenchymal stem cells. As to conditions: time 7 day. An outline of the steps:
(§1)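 Human bone-marrow MSCs grown in low-glucose DMEM (1 g/L) with 10% FBS, 1% penicillin-streptomycin and 1% Glutamax. Compounds were given in adipogenic IDX medium, refreshed on days 3 and 6. On day 7, supernatant adiponectin was quantified by Quantikine ELISA against the IDX control. Mean ± SD, n = 3 independent experiments; one-way ANOVA with post-hoc tests.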

Experiment [4] has as its system Mesenchymal stem cells. The experiment is described as follows: Induction of adipogenesis in human BMMSC cells assessed as increase in lipid droplet accumulation at 5 uM after 7 days by Oil red O and hematoxylin staining based assay relative to IDX control. In kind it is functional, cell-based. As to conditions: time 7.0 day. An outline of the steps:
(§2)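 hBM-MSCs grown in low-glucose DMEM (1 g/L) with 10% FBS, Glutamax and penicillin-streptomycin, then differentiated in IDX medium containing compound, refreshed on days 3 and 6. On day 7, cells fixed in 10% neutral buffered formalin for 40 min and stained with 0.2% Oil Red O for 15 min, nuclei with hematoxylin. Dye eluted in isopropanol and read at 540 nm against IDX control.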

Experiment [5] is described as follows: Induction of leptin biosynthesis in human BMMSC cells assessed as leptin level at 5 uM measured after 7 days by ELISA (RVB = 18 + /- 18 pg/ml). In kind it is functional, Mesenchymal stem cells. As to conditions: time 7 day.
The nature of experiment [6]: Induction of adiponectin biosynthesis in human BMMSC cells assessed as adiponectin level measured after 7 days by ELISA. The conditions noted are these: Mesenchymal stem cells, 168 h.
Experiment [7] can be described thus: Induction of adiponectin biosynthesis in human BMMSC cells assessed as fold increase in production at 30 uM measured after 7 days by ELISA relative to IDX control. Format: functional, Mesenchymal stem cells. As to conditions: time 7 day, 168 h. An outline of the steps:
as §1

A short description of experiment [8]: Induction of leptin biosynthesis in human BMMSC cells assessed as fold increase in production at 30 uM measured after 10 days by ELISA relative to control. The conditions noted are these: time 10 day.
Experiment [9] can be described thus: Induction of leptin biosynthesis in human BMMSC cells assessed as leptin level at 1 uM measured after 7 days by ELISA (RVB = 18 + /- 18 pg/ml). Format: functional, Mesenchymal stem cells. As to conditions: time 7 day.
Experiment [10] is described as follows: Induction of leptin biosynthesis in human BMMSC cells assessed as leptin level at 300 uM measured after 7 days by ELISA (RVB = 18 + /- 18 pg/ml). In kind it is functional, Mesenchymal stem cells. The conditions noted are these: time 7 day.
Experiment [11] can be described thus: Induction of adiponectin biosynthesis in human BMMSC cells assessed as adiponectin level at 300 uM measured after 7 days by ELISA (IDX Control = 100 +/- 57 pg/ml). In kind it is functional, Mesenchymal stem cells. As to conditions: time 7 day. The procedure, abridged: as §1
For experiment [12], the system named is Mesenchymal stem cells. Briefly: Induction of adipogenesis in human BMMSC cells assessed as increase in lipid droplet accumulation at 30 uM after 7 days by Oil red O and hematoxylin staining based assay relative to IDX control. As to conditions: time 7.0 day. In kind it is functional, cell-based. An outline of the steps: as §2

Each structure is given as a SMILES string. pEC50: −log10 of the molar value. Activity calls are given as the source filed them. The rule behind the calls is not given here.

For `Cc1cc(O)c(C(=O)/C=C/c2cc(F)cc(F)c2)c(=O)o1`, the values for the Activity in [1] and in [2] were 172 pg/mL and 33 pg/mL, respectively.
In the case of `COc1ccc(Cl)cc1C(=O)NCCc1ccc(S(=O)(=O)NC(=O)NC2CCCCC2)cc1` [GLYBURIDE], the Activity in [3] stood at 475 pg/mL; in experiment [5], 30 pg/mL. Besides, the result in [4] was Active.
For the compound `CCc1ccc(CCOc2ccc(CC3SC(=O)NC3=O)cc2)nc1` (configuration not stated) [PIOGLITAZONE], the Activity was found to be 812 pg/mL in [3] and 33 pg/mL in experiment [5]. Also, the outcome in experiment [4] was Active. Besides, the pEC50 in experiment [6] is 6.22.
Regarding `Cc1cc(O)c(C(=O)/C=C/c2ccc(O)c(O)c2)c(=O)o1`, the values for the Activity in experiment [1] and in experiment [2] were 243 pg/mL and 16 pg/mL, respectively.
`COc1cc(/C=C/C(=O)c2c(O)cc(C)oc2=O)ccc1O` (stereo in doubt; form 1) [listing 1 of 2 here]: the “fold change (FC)” value in experiment [7] amounted to 3.3.
As to `COc1cc(/C=C/C(=O)c2c(O)cc(C)oc2=O)ccc1F`, the Activity in experiment [1] was found to be 567 pg/mL; in experiment [2] it was 40 pg/mL.
As to `Cc1cc(O)c(C(=O)/C=C/c2ccc(F)c(F)c2)c(=O)o1`, the Activity in experiment [1] is 432 pg/mL; in experiment [2] it was 76 pg/mL.
In the case of `Cc1cc(O)c(C(=O)/C=C/c2ccoc2)c(=O)o1`, the Activity was determined as 320 pg/mL in [1] and 171 pg/mL in experiment [2].
As for `COc1cc(/C=C/C(=O)c2c(O)cc(C)oc2=O)ccc1O` (stereo in doubt; form 2), the “fold change (FC)” value is listed as 2.58 in [8] and 3.18 in [7]. In addition, the figures for the Activity in [1] and in [2] were 399 pg/mL and 82 pg/mL, respectively.
As for `C[C@@H]1C[C@H]2[C@@H]3CCC4=CC(=O)C=C[C@]4(C)[C@@]3(F)[C@@H](O)C[C@]2(C)[C@@]1(O)C(=O)CO` [DEXAMETHASONE], the Activity in [9] came out at 632 pg/mL.
Turning to `Cc1cc(O)c(C(=O)/C=C/c2ccccn2)c(=O)o1`, the figures for the Activity in experiment [1] and in experiment [2] were 396 pg/mL and 95 pg/mL, respectively.
`Cc1cc(O)c(C(=O)/C=C/c2ccc(C)c(C)c2)c(=O)o1`: the figures for the Activity in [1] and in experiment [2] were 438 pg/mL and 17 pg/mL, respectively.
In the case of `CC(=O)Oc1ccccc1C(=O)O` [ASPIRIN], the values for the Activity in experiment [10] and in experiment [11] were 20 pg/mL and 330 pg/mL, respectively.
Take `Cc1cc(O)c(C(=O)/C=C/c2ccc3c(c2)OCO3)c(=O)o1`: the Activity in [1] amounted to 208 pg/mL; in [2] it was 91 pg/mL.
Consider `COc1cc(/C=C/C(=O)c2c(O)cc(C)oc2=O)ccc1O` (stereo in doubt; form 1) [listing 2 of 2 here], for which, in [12], the outcome was Active.
With `COc1ccc(/C=C/C(=O)c2c(O)cc(C)oc2=O)cc1OC`, the Activity in experiment [1] stood at 747 pg/mL; in [2] it was 80 pg/mL.
Take `Cc1cc(O)c(C(=O)/C=C/c2ccsc2)c(=O)o1`: the Activity in experiment [1] came to 486 pg/mL; in experiment [2] it was 193 pg/mL.
For `Cc1cc(O)c(C(=O)/C=C/c2ccc(F)cc2)c(=O)o1`, the results for the Activity in experiment [1] and in [2] were 576 pg/mL and 30 pg/mL, respectively.
As for `Cc1cc(O)c(C(=O)/C=C/c2ccccc2)c(=O)o1`, the values for the Activity in experiment [1] and in experiment [2] were 580 pg/mL and 38 pg/mL, respectively.
On to `Cc1cc(O)c(C(=O)/C=C/c2c[nH]c3ccccc23)c(=O)o1`, for which the results for the Activity in experiment [1] and in experiment [2] were 396 pg/mL and 41 pg/mL, respectively.
